Values after ≈ are worked out from the molar mass of the structure shown.
Columns and labels:
Type in all cases: functional
[1] = system: Staphylococcus aureus; assay: Antibacterial activity against efflux-mediated macrolide-resistance Staphylococcus aureus PK1 by broth microdilution method
Summary of the method: (§1)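 Staphylococci were grown on Mueller-Hinton agar and then tested by CLSI-guideline broth microdilution against two-fold serial dilutions of compound. The result was recorded as the minimum inhibitory concentration.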

[2] = system: Haemophilus influenzae; assay: Antibacterial activity against Haemophilus influenzae ATCC 49247 by broth microdilution method
Summary of the method: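 MIC by broth microdilution following CLSI guidelines, expressed in units of lg/mL. Twofold dilutions prepared in 96-well plates. H. influenzae grown on Mueller-Hinton chocolate agar before testing.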

[3] = system: Staphylococcus aureus; assay: Antibacterial activity against inducible resistance to macrolide, licosamide and streptogramin Staphylococcus aureus 90256 by broth microdilution method; summary of the method: as §1
[4] = system: Streptococcus pneumoniae; assay: Antibacterial activity against constitutive MLS resistance Streptococcus pneumoniae 58 by broth microdilution method
Summary of the method: (§2)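 MIC by CLSI broth microdilution. In the streptococcal medium, 5% horse serum replaced lysed blood. Compounds were tested as two-fold serial dilutions. Strains were first grown on Columbia agar with 5% sheep blood. The MIC was read as the lowest concentration inhibiting growth.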

[5] = system: Streptococcus pneumoniae; assay: Antibacterial activity against inducible resistance to macrolide and constitutive resistance to lincosamide Streptococcus pneumoniae 134 GR M by broth microdilution method; summary of the method: as §2
[6] = system: Streptococcus pyogenes; assay: Antibacterial activity against constitutive MLS resistance sStreptococcus pyogenes 166 GR-Micro by broth microdilution method; summary of the method: as §2
[7] = system: Streptococcus pyogenes; assay: Antibacterial activity against efflux-mediated macrolide-resistance Streptococcus pyogenes 2 Finland by broth microdilution method; summary of the method: as §2
[8] = system: Streptococcus pneumoniae; assay: Antibacterial activity against efflux-mediated macrolide-resistance Streptococcus pneumoniae Ci137 by broth microdilution method; summary of the method: as §2

| SMILES | MIC [1] | MIC [2] | MIC [3] | MIC [4] | MIC [5] | MIC [6] | MIC [7] | MIC [8] |
| --- | --- | --- | --- | --- | --- | --- | --- | --- |
| CC[C@H]1OC(=O)[C@H](C)[C@@H](O[C@H]2C[C@@](C)(OC)[C@@H](OC(=O)CCN(C)CCNc3cc4c(cc3F)c(=O)c(C(=O)O)cn4C3CC3)[C@H](C)O2)[C@H](C)[C@@H](O[C@@H]2O[C@H](C)C[C@H](N(C)C)[C@H]2O)[C@](C)(O)C[C@@H](C)CN(C)[C@H](C)[C@@H](O)[C@]1(C)O | 1 µg/mL (≈ 0.891 µM) | 4 µg/mL (≈ 3.56 µM) | 2 µg/mL (≈ 1.78 µM) | 0.25 µg/mL (≈ 0.223 µM) | 0.25 µg/mL (≈ 0.223 µM) | 2 µg/mL (≈ 1.78 µM) | ≤ 0.125 µg/mL | ≤ 0.125 µg/mL |
| CC[C@H]1OC(=O)[C@H](C)[C@@H](O[C@H]2C[C@@](C)(OC)[C@@H](OC(=O)CCN(C)CCNc3cc4c(=O)c(C(=O)OC)cn(C5CC5)c4cc3Cl)[C@H](C)O2)[C@H](C)[C@@H](O[C@@H]2O[C@H](C)C[C@H](N(C)C)[C@H]2O)[C@](C)(O)C[C@@H](C)CN(C)[C@H](C)[C@@H](O)[C@]1(C)O | 16 µg/mL (≈ 13.9 µM) | 8 µg/mL (≈ 6.94 µM) | > 64 µg/mL | 0.5 µg/mL (≈ 0.434 µM) | 0.5 µg/mL (≈ 0.434 µM) | 1 µg/mL (≈ 0.867 µM) | ≤ 0.125 µg/mL | ≤ 0.125 µg/mL |
| CC[C@H]1OC(=O)[C@H](C)[C@@H](O[C@H]2C[C@@](C)(OC)[C@@H](OC(=O)CCN(C)CCNc3ccc4c(c3)c(=O)c(C(=O)O)cn4C3CC3)[C@H](C)O2)[C@H](C)[C@@H](O[C@@H]2O[C@H](C)C[C@H](N(C)C)[C@H]2O)[C@](C)(O)C[C@@H](C)CN(C)[C@H](C)[C@@H](O)[C@]1(C)O | 1 µg/mL (≈ 0.905 µM) | 4 µg/mL (≈ 3.62 µM) | 1 µg/mL (≈ 0.905 µM) | ≤ 0.125 µg/mL | 0.25 µg/mL (≈ 0.226 µM) | ≤ 0.125 µg/mL | 0.5 µg/mL (≈ 0.453 µM) | ≤ 0.125 µg/mL |
| CC[C@H]1OC(=O)[C@H](C)[C@@H](O[C@H]2C[C@@](C)(OC)[C@@H](OC(=O)CCNCCNc3ccc4c(c3)c(=O)c(C(=O)O)cn4C3CC3)[C@H](C)O2)[C@H](C)[C@@H](O[C@@H]2O[C@H](C)C[C@H](N(C)C)[C@H]2O)[C@](C)(O)C[C@@H](C)CN(C)[C@H](C)[C@H]2OC(=O)O[C@@]21C | 1 µg/mL (≈ 0.896 µM) | 2 µg/mL (≈ 1.79 µM) | 2 µg/mL (≈ 1.79 µM) | 0.25 µg/mL (≈ 0.224 µM) | 0.25 µg/mL (≈ 0.224 µM) | ≤ 0.125 µg/mL | 0.25 µg/mL (≈ 0.224 µM) | ≤ 0.125 µg/mL |
| CC[C@H]1OC(=O)[C@H](C)[C@@H](O[C@H]2C[C@@](C)(OC)[C@@H](OC(=O)CCN(C)CCNc3cc4c(=O)c(C(=O)O)cn(C5CC5)c4cc3Cl)[C@H](C)O2)[C@H](C)[C@@H](O[C@@H]2O[C@H](C)C[C@H](N(C)C)[C@H]2O)[C@](C)(O)C[C@@H](C)CN(C)[C@H](C)[C@H]2OC(=O)O[C@@]21C | 1 µg/mL (≈ 0.858 µM) | 4 µg/mL (≈ 3.43 µM) | 2 µg/mL (≈ 1.72 µM) | 1 µg/mL (≈ 0.858 µM) | 2 µg/mL (≈ 1.72 µM) | 1 µg/mL (≈ 0.858 µM) | ≤ 0.125 µg/mL | ≤ 0.125 µg/mL |
| CC[C@H]1OC(=O)[C@H](C)[C@@H](O[C@H]2C[C@@](C)(OC)[C@@H](OC(=O)CCN(C)CCNc3cc4c(cc3F)c(=O)c(C(=O)O)cn4C3CC3)[C@H](C)O2)[C@H](C)[C@@H](O[C@@H]2O[C@H](C)C[C@H](N(C)C)[C@H]2O)[C@](C)(O)C[C@@H](C)CN(C)[C@H](C)[C@H]2OC(=O)O[C@@]21C | 2 µg/mL (≈ 1.74 µM) | 8 µg/mL (≈ 6.97 µM) | 4 µg/mL (≈ 3.48 µM) | 1 µg/mL (≈ 0.871 µM) | 2 µg/mL (≈ 1.74 µM) | 16 µg/mL (≈ 13.9 µM) | ≤ 0.125 µg/mL | ≤ 0.125 µg/mL |
| CC[C@H]1OC(=O)[C@H](C)[C@@H](O[C@H]2C[C@@](C)(OC)[C@@H](OC(=O)CCN(C)CCNc3ccc4c(c3)c(=O)c(C(=O)O)cn4C3CC3)[C@H](C)O2)[C@H](C)[C@@H](O[C@@H]2O[C@H](C)C[C@H](N(C)C)[C@H]2O)[C@](C)(O)C[C@@H](C)CN(C)[C@H](C)[C@H]2OC(=O)O[C@@]21C | 1 µg/mL (≈ 0.885 µM) | 4 µg/mL (≈ 3.54 µM) | 8 µg/mL (≈ 7.08 µM) | 1 µg/mL (≈ 0.885 µM) | 1 µg/mL (≈ 0.885 µM) | 0.5 µg/mL (≈ 0.442 µM) | ≤ 0.125 µg/mL | ≤ 0.125 µg/mL |
| CC[C@H]1OC(=O)[C@H](C)[C@@H](O[C@H]2C[C@@](C)(OC)[C@@H](OC(=O)CCNCCNc3cc4c(=O)c(C(=O)O)cn(C5CC5)c4cc3Cl)[C@H](C)O2)[C@H](C)[C@@H](O[C@@H]2O[C@H](C)C[C@H](N(C)C)[C@H]2O)[C@](C)(O)C[C@@H](C)CN(C)[C@H](C)[C@H]2OC(=O)O[C@@]21C | 0.5 µg/mL (≈ 0.434 µM) | 2 µg/mL (≈ 1.74 µM) | 1 µg/mL (≈ 0.869 µM) | ≤ 0.125 µg/mL | ≤ 0.125 µg/mL | ≤ 0.125 µg/mL | ≤ 0.125 µg/mL | ≤ 0.125 µg/mL |
| CC[C@H]1OC(=O)[C@H](C)[C@@H](O[C@H]2C[C@@](C)(OC)[C@@H](OC(=O)CCNCCNc3cc4c(cc3F)c(=O)c(C(=O)O)cn4C3CC3)[C@H](C)O2)[C@H](C)[C@@H](O[C@@H]2O[C@H](C)C[C@H](N(C)C)[C@H]2O)[C@](C)(O)C[C@@H](C)CN(C)[C@H](C)[C@H]2OC(=O)O[C@@]21C | 0.25 µg/mL (≈ 0.22 µM) | 2 µg/mL (≈ 1.76 µM) | 1 µg/mL (≈ 0.882 µM) | ≤ 0.125 µg/mL | ≤ 0.125 µg/mL | ≤ 0.125 µg/mL | ≤ 0.125 µg/mL | ≤ 0.125 µg/mL |
